pIC50: −log10 of the molar value. Calls of active or inactive are those of the source. The calls are words filed in the database; no cut-off is given here.
test system: Klebsiella pneumoniae; assay: Antibacterial activity against Klebsiella pneumoniae B9 assessed as reduction in bacterial growth incubated for 16 hrs by broth microdilution assay; assay type: functional; details: not given
Summary of the method: (§1)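 Bacteria grown 4–6 h in CAMHB, subcultured to 5 x 10⁵ CFU/mL in fresh CAMHB. Compound added from 100 mM DMSO stock, then 2-fold serial dilution in microtiter plate; untreated and media-only wells as controls. Stationary incubation at 37 °C for 16 h, then OD₆₀₀ read. MIC taken as lowest concentration giving 90% growth inhibition vs untreated. Duplicate, repeated at least twice.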

**Q.** With Cl.Nc1ncc(-c2ccc(NC(=O)c3cc(Cl)cc(Cl)c3)cc2)cn1 as the compound, how does the MIC read?
**A.** Its MIC is at least 200 µM.

**Q.** For Cl.Nc1ncc(-c2ccc(NC(=O)c3cc(Br)cc(Br)c3)cc2)cn1, which MIC is on record?
**A.** The MIC was at least 200 µM.

**Q.** For Cl.Nc1nccc(-c2ccc(NC(=O)c3cc(Br)cc(Br)c3)cc2)n1, which MIC is on record?
**A.** The MIC was at least 200 µM.

**Q.** Cl.Nc1ncc(-c2ccc(NC(=O)c3cc(F)cc(F)c3)cc2)cn1 was tested. Which MIC did it give?
**A.** Its MIC is at least 200 µM.

**Q.** For Cl.Nc1ncc(-c2ccccc2NC(=O)c2cc(F)cc(F)c2)cn1, which MIC is on record?
**A.** Its MIC is at least 200 µM.

**Q.** How did the MIC turn out when Cl.Nc1ncc(-c2ccccc2NC(=O)c2cc(Cl)cc(Cl)c2)cn1 was run?
**A.** Its MIC is at least 200 µM.

**Q.** Which MIC does the source give for Cl.Nc1nccc(-c2cccc(NC(=O)c3cc(F)cc(F)c3)c2)n1 here?
**A.** Its MIC is at least 200 µM.

**Q.** How did the MIC turn out when Cl.Nc1ncc(-c2ccccc2NC(=O)c2cc(Br)cc(Br)c2)cn1 was run?
**A.** The MIC was at least 200 µM.

test system: Staphylococcus aureus; assay: Antibacterial activity against methicillin-resistant Staphylococcus aureus ATCC 43300 assessed as inhibition of planktonic bacterial growth at IC50 incubated for 24 hrs by colony counter analysis; assay type: functional; details: not given
Summary of the method: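 MRSA 43300 grown overnight in TSB with 2.0% glucose (TSBG), inoculated into fresh TSBG at OD600 0.01, compound added to 3 mL tube cultures; untreated control. Shaken at 37 °C; samples at 2, 4, 6, 8, 24 h serially diluted in TSBG, plated on nutrient agar, incubated overnight at 37 °C, colonies counted. Duplicates, at least two separate repeats.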

**Q.** With Nc1nccc(-c2cccc(NC(=O)c3cc(Cl)cc(Br)c3)c2)n1 as the compound, how does the MIC read?
**A.** The MIC was over 200 µM.

test system: Acinetobacter baumannii; assay: Antibacterial activity against Acinetobacter baumannii ATCC 4106 assessed as reduction in bacterial growth incubated for 16 hrs by broth microdilution assay; assay type: functional; details: not given; summary of the method: as §1

**Q.** Which MIC does the source give for Cl.Nc1ncc(-c2ccc(NC(=O)c3cc(Cl)cc(Cl)c3)cc2)cn1 here?
**A.** The MIC was at least 200 µM.

**Q.** How did the MIC turn out when Cl.Nc1ncc(-c2ccc(NC(=O)c3cc(Br)cc(Br)c3)cc2)cn1 was run?
**A.** The MIC was at least 200 µM.

**Q.** How did the MIC turn out when Cl.Nc1nccc(-c2ccc(NC(=O)c3cc(Br)cc(Br)c3)cc2)n1 was run?
**A.** Its MIC is at least 200 µM.

**Q.** With Cl.Nc1ncc(-c2ccc(NC(=O)c3cc(F)cc(F)c3)cc2)cn1 as the compound, how does the MIC read?
**A.** Its MIC is at least 200 µM.

**Q.** For Cl.Nc1ncc(-c2ccccc2NC(=O)c2cc(F)cc(F)c2)cn1, which MIC is on record?
**A.** The MIC was at least 200 µM.

**Q.** Cl.Nc1ncc(-c2ccccc2NC(=O)c2cc(Cl)cc(Cl)c2)cn1 was tested. Which MIC did it give?
**A.** The MIC was at least 200 µM.

**Q.** For Cl.Nc1nccc(-c2cccc(NC(=O)c3cc(F)cc(F)c3)c2)n1, which MIC is on record?
**A.** The MIC was at least 200 µM.

**Q.** How did the MIC turn out when Cl.Nc1ncc(-c2ccccc2NC(=O)c2cc(Br)cc(Br)c2)cn1 was run?
**A.** Its MIC is at least 200 µM.

test system: Acinetobacter baumannii; assay: Potentiation of colistin-induced antibacterial activty against Acinetobacter baumannii ATCC 4106 assessed as colistin MIC at 60 uM incubated for 16 hrs by broth microdilution assay (reference value: 1024 microg/ml); assay type: functional; details: not given
Summary of the method: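 Cultures grown 4–6 h in CAMHB, diluted to 5 x 10⁵ CFU/mL. Compound added to aliquots from 100 mM DMSO stock; one aliquot left undosed for colistin MIC alone. Colistin serially diluted 2-fold in the compound-dosed suspension; compound-alone wells kept. Stationary, 37 °C, 16 h, then OD₆₀₀. Colistin MIC = lowest concentration giving 90% growth inhibition vs untreated. Duplicate, at least twice.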

**Q.** For Cl.Nc1ncc(-c2ccc(NC(=O)c3cc(Cl)cc(Cl)c3)cc2)cn1, which MIC is on record?
**A.** Its MIC is over 64 µg/mL.

**Q.** With Cl.Nc1ncc(-c2ccc(NC(=O)c3cc(Br)cc(Br)c3)cc2)cn1 as the compound, how does the MIC read?
**A.** The MIC was over 64 µg/mL.

**Q.** For Cl.Nc1nccc(-c2ccc(NC(=O)c3cc(Br)cc(Br)c3)cc2)n1, which MIC is on record?
**A.** Its MIC is over 64 µg/mL.

**Q.** With Cl.Nc1ncc(-c2ccc(NC(=O)c3cc(F)cc(F)c3)cc2)cn1 as the compound, how does the MIC read?
**A.** Its MIC is over 64 µg/mL.

**Q.** How did the MIC turn out when Cl.Nc1ncc(-c2ccccc2NC(=O)c2cc(F)cc(F)c2)cn1 was run?
**A.** The MIC was over 64 µg/mL.

**Q.** How did the MIC turn out when Cl.Nc1ncc(-c2ccccc2NC(=O)c2cc(Cl)cc(Cl)c2)cn1 was run?
**A.** Its MIC is over 64 µg/mL.

**Q.** With Cl.Nc1nccc(-c2cccc(NC(=O)c3cc(F)cc(F)c3)c2)n1 as the compound, how does the MIC read?
**A.** Its MIC is over 64 µg/mL.

**Q.** With Cl.Nc1ncc(-c2ccccc2NC(=O)c2cc(Br)cc(Br)c2)cn1 as the compound, how does the MIC read?
**A.** Its MIC is over 64 µg/mL.

test system: Staphylococcus aureus; assay: Inhibition of biofilm formation in methicillin-resistant Staphylococcus aureus ATCC 43300 incubated for 24 hrs by crystal violet staining based assay; assay type: functional, organism-based; details: ATCC 43300, 24 h
Summary of the method: (§2)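 Overnight culture subcultured to OD600 0.01 in TSB with 2.0% (w/v) glucose; compound diluted in this medium, 100 µL per well of PVC plates, static incubation 24 h at 37 °C. Wells washed with water, stained with 0.1% crystal violet 30 min at ambient temperature, stain solubilized in ethanol, OD540 read minus no-biofilm background. Duplicates, at least two separate repeats.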

**Q.** Cl.Nc1ncc(-c2ccc(NC(=O)c3cc(Cl)cc(Cl)c3)cc2)cn1 was tested. Which pIC50 did it give?
**A.** The pIC50 was under 3.70.

**Q.** How did the pIC50 turn out when Cl.Nc1ncc(-c2ccc(NC(=O)c3cc(Br)cc(Br)c3)cc2)cn1 was run?
**A.** The pIC50 was under 4.00.

**Q.** Cl.Nc1nccc(-c2ccc(NC(=O)c3cc(Br)cc(Br)c3)cc2)n1 was tested. Which pIC50 did it give?
**A.** Its pIC50 is under 4.30.

**Q.** How did the pIC50 turn out when Cl.Nc1ncc(-c2ccc(NC(=O)c3cc(F)cc(F)c3)cc2)cn1 was run?
**A.** Its pIC50 is under 3.70.

**Q.** Cl.Nc1ncc(-c2ccccc2NC(=O)c2cc(F)cc(F)c2)cn1 was tested. Which pIC50 did it give?
**A.** Its pIC50 is under 3.70.

**Q.** Cl.Nc1ncc(-c2ccccc2NC(=O)c2cc(Cl)cc(Cl)c2)cn1 was tested. Which pIC50 did it give?
**A.** The pIC50 was under 4.00.

**Q.** Nc1nccc(-c2cccc(NC(=O)c3cc(Cl)cc(Br)c3)c2)n1 was tested. Which pIC50 did it give?
**A.** The pIC50 was 4.56.

**Q.** Cl.Nc1nccc(-c2cccc(NC(=O)c3cc(F)cc(F)c3)c2)n1 was tested. Which pIC50 did it give?
**A.** Its pIC50 is under 3.70.

**Q.** With Cl.Nc1ncc(-c2ccccc2NC(=O)c2cc(Br)cc(Br)c2)cn1 as the compound, how does the pIC50 read?
**A.** Its pIC50 is 4.16.

test system: Staphylococcus aureus; assay: Inhibition of biofilm formation in methicillin-resistant Staphylococcus aureus ATCC 43300 at 200 uM incubated for 24 hrs by crystal violet staining based assay relative to control; assay type: functional; details: not given; summary of the method: as §2

**Q.** Which inhibition at 200 µM does the source give for Cl.Nc1ncc(-c2ccc(NC(=O)c3cc(Cl)cc(Cl)c3)cc2)cn1 here?
**A.** The inhibition at 200 µM was over 50%.

**Q.** For Cl.Nc1ncc(-c2ccc(NC(=O)c3cc(Br)cc(Br)c3)cc2)cn1, which inhibition at 200 µM is on record?
**A.** Its inhibition at 200 µM is over 50%.

**Q.** For Cl.Nc1nccc(-c2ccc(NC(=O)c3cc(Br)cc(Br)c3)cc2)n1, which inhibition at 200 µM is on record?
**A.** The inhibition at 200 µM was over 50%.

**Q.** Cl.Nc1ncc(-c2ccc(NC(=O)c3cc(F)cc(F)c3)cc2)cn1 was tested. Which inhibition at 200 µM did it give?
**A.** Its inhibition at 200 µM is over 50%.

**Q.** Which inhibition at 200 µM does the source give for Cl.Nc1ncc(-c2ccccc2NC(=O)c2cc(F)cc(F)c2)cn1 here?
**A.** Its inhibition at 200 µM is over 50%.

**Q.** For Cl.Nc1ncc(-c2ccccc2NC(=O)c2cc(Cl)cc(Cl)c2)cn1, which inhibition at 200 µM is on record?
**A.** The inhibition at 200 µM was over 50%.

**Q.** How did the inhibition at 200 µM turn out when Cl.Nc1nccc(-c2cccc(NC(=O)c3cc(F)cc(F)c3)c2)n1 was run?
**A.** The inhibition at 200 µM was over 50%.

**Q.** Cl.Nc1ncc(-c2ccccc2NC(=O)c2cc(Br)cc(Br)c2)cn1 was tested. Which inhibition at 200 µM did it give?
**A.** Its inhibition at 200 µM is over 50%.

test system: Staphylococcus aureus; assay: Inhibition of biofilm formation in methicillin-resistant Staphylococcus aureus BAA-44 incubated for 24 hrs by crystal violet staining based assay; assay type: functional, organism-based; details: BAA-44, 24 h; summary of the method: as §2

**Q.** With CCCCCCCCCC(=O)NCCCc1cnc(N)nc1 as the compound, how does the pIC50 read?
**A.** The pIC50 was 4.14.

test system: Staphylococcus aureus; assay: Antibiofilm activity against preformed methicillin-resistant Staphylococcus aureus ATCC 43300 assessed as dispersion of biofilm at 100 uM incubated for 24 hrs by crystal violet staining based assay; assay type: functional, organism-based; details: not given
Summary of the method: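 Overnight culture in TSB + 2.0% glucose subcultured to OD600 0.01 in TSBG; 100 µL per well of PVC plates, static 37 °C for 24 h to form biofilm. After washing, compound in medium added for a further 24 h at 37 °C; medium-only control. Washed, 0.1% crystal violet 30 min, ethanol-solubilized, OD540 with no-biofilm background subtracted. Duplicates, ≥2 repeats.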

**Q.** Cl.Nc1ncc(-c2ccc(NC(=O)c3cc(Cl)cc(Cl)c3)cc2)cn1 was tested. Which Activity did it give?
**A.** Its Activity is “inactive”.

**Q.** Which Activity does the source give for Cl.Nc1ncc(-c2ccc(NC(=O)c3cc(Br)cc(Br)c3)cc2)cn1 here?
**A.** Its Activity is “inactive”.

**Q.** Which Activity does the source give for Cl.Nc1nccc(-c2ccc(NC(=O)c3cc(Br)cc(Br)c3)cc2)n1 here?
**A.** Its Activity is “inactive”.

**Q.** With Cl.Nc1ncc(-c2ccc(NC(=O)c3cc(F)cc(F)c3)cc2)cn1 as the compound, how does the Activity read?
**A.** Its Activity is “inactive”.

**Q.** Which Activity does the source give for Cl.Nc1ncc(-c2ccccc2NC(=O)c2cc(F)cc(F)c2)cn1 here?
**A.** The Activity was “inactive”.

**Q.** How did the Activity turn out when Cl.Nc1ncc(-c2ccccc2NC(=O)c2cc(Cl)cc(Cl)c2)cn1 was run?
**A.** The Activity was “inactive”.

**Q.** How did the Activity turn out when Cl.Nc1nccc(-c2cccc(NC(=O)c3cc(F)cc(F)c3)c2)n1 was run?
**A.** The Activity was “inactive”.

**Q.** How did the Activity turn out when Cl.Nc1ncc(-c2ccccc2NC(=O)c2cc(Br)cc(Br)c2)cn1 was run?
**A.** The Activity was “inactive”.
